pKd, pKi: −log10 of the molar value.
Key:
Mu-type opioid receptor [1] = target: T1, Mu-type opioid receptor (Homo sapiens, UniProt P35372); assay: biochemical; format: cell-based, CHO
Mu-type opioid receptor [2] = target: T1, Mu-type opioid receptor; assay: biochemical; format: cell-based, CHO; remark: listed apart in the source
Mu-type opioid receptor [3] = target: T1, Mu-type opioid receptor; assay: biochemical; format: cell-based, CHO; remark: listed apart in the source
Mu-type opioid receptor [4] = target: T1, Mu-type opioid receptor; assay: Binding affinity to MOR-1 expressed in CHO cells after 90 mins; format: cell-based; details: for Bmax: tested as the 125I-labelled form
How it was run: (§1)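 Saturation binding of the carrier-free 125I-radioligand (KD) in membranes of CHO cells stably transfected with the named opioid receptor. For one DOR-1 saturation, specific activity was diluted 10-fold to allow higher ligand concentrations. Curves were fit to a single site by nonlinear regression. KD is the mean ± SEM of at least 3 independent determinations.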

[5] = target: T2, Kappa-type opioid receptor (Homo sapiens, UniProt P41145); assay: Displacement of [125I]-IBNtxA from KOR-1 expressed in CHO cells; format: cell-based
[6] = target: T2, Kappa-type opioid receptor; assay: Displacement of [125I]-IBNalA from KOR-1 expressed in CHO cells; format: cell-based
[7] = target: T2, Kappa-type opioid receptor; assay: Displacement of [3H]-U69593 from KOR-1 expressed in CHO cells after 60 mins; format: cell-based
How it was run: (§2)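 Competition binding in membranes of CHO cells stably transfected with MOR-1, DOR-1 or KOR-1. Tracers were 1 nM 3H-DAMGO (MOR-1), 3H-DPDPE (DOR-1) or 3H-U69,593 (KOR-1). IC50 came from nonlinear regression and was converted to Ki. Values are the mean ± SEM of at least three independent replications.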

[8] = target: T3, Delta-type opioid receptor (Homo sapiens, UniProt P41143); assay: Binding affinity to DOR-1 expressed in CHO cells after 90 mins; format: cell-based; details: for Bmax: tested as the 125I-labelled form
How it was run: as §1

[9] = target: T3, Delta-type opioid receptor; assay: Displacement of [3H]-DPDPE from DOR-1 expressed in CHO cells after 60 mins; format: cell-based
How it was run: as §2

Mu-type opioid receptor [10] = target: T1, Mu-type opioid receptor; assay: Displacement of [3H]-DAMGO from MOR-1 expressed in CHO cells after 150 mins; format: cell-based
How it was run: as §2

[11] = target: T2, Kappa-type opioid receptor; assay: Binding affinity to KOR-1 expressed in CHO cells after 90 mins; format: cell-based; details: for Bmax: tested as the 125I-labelled form
How it was run: as §1

T3 sequence (P41143 whole entry): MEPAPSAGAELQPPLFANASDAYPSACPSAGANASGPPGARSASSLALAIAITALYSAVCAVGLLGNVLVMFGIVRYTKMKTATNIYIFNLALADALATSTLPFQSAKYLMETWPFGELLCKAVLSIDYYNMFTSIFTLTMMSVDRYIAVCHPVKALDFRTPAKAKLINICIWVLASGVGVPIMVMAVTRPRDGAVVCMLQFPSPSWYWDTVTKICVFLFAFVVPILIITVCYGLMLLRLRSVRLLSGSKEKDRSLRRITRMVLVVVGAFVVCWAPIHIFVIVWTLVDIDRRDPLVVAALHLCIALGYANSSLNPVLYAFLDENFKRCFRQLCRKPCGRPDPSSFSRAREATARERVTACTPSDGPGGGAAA
T2 sequence (P41145 whole entry): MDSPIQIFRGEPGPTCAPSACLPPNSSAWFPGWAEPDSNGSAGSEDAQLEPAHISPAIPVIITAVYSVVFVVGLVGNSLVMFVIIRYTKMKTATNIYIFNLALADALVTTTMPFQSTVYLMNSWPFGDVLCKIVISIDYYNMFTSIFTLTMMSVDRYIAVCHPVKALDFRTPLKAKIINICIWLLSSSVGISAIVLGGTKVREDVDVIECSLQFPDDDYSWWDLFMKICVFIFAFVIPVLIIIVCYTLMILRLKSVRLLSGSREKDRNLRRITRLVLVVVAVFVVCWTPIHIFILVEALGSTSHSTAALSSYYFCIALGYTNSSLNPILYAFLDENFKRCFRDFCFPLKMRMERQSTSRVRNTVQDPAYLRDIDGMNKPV
T1 sequence (P35372 whole entry): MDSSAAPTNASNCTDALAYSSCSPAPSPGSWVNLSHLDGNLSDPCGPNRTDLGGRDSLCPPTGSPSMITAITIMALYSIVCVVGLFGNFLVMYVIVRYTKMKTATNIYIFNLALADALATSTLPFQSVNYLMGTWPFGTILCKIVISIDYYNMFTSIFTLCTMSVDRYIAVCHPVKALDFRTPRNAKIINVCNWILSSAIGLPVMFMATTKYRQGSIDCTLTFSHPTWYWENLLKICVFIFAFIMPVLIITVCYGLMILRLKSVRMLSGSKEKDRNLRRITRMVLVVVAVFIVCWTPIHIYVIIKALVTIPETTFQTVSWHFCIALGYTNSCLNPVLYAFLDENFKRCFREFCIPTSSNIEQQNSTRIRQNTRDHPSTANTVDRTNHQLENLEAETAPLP

**Q.** `C=CCN1CC[C@]23CCCC[C@H]2[C@H]1Cc1ccc(O)cc13` [LEVALLORPHAN] was tested. Which pKi (Mu-type opioid receptor [1]) did it give?
**A.** 8.77

**Q.** What about the pKi (Mu-type opioid receptor [2]) of the same compound?
**A.** 9.32

**Q.** And the pKi (Mu-type opioid receptor [3])?
**A.** 8.89

**Q.** `CN1CC[C@]23c4c5ccc(O)c4O[C@H]2[C@H](NC(=O)c2cccc([125I])c2)CC[C@@]3(O)[C@H]1C5` was tested. Which pKd (Mu-type opioid receptor [4]) did it give?
**A.** 10.10

**Q.** How did the pKi [5] turn out when `N=C(N)Nc1ccc2[nH]c3c(c2c1)C[C@@]1(O)[C@H]2Cc4ccc(O)c5c4[C@@]1(CCN2CC1CC1)[C@H]3O5` [GUANIDINONALTRINDOLE] was run?
**A.** 9.82

**Q.** And the pKi [6]?
**A.** 9.72

**Q.** With `C=CCN1CC[C@]23c4c5ccc(O)c4O[C@H]2[C@H](NC(=O)c2cccc(I)c2)CC[C@@]3(O)[C@H]1C5` as the compound, how does the pKi [7] read?
**A.** 10.10

**Q.** And the Bmax [8]?
**A.** 2.7 pmol/mg

**Q.** And the Bmax (Mu-type opioid receptor [4])?
**A.** 1.18 pmol/mg

**Q.** And the pKi [9]?
**A.** 8.59

**Q.** And the pKi (Mu-type opioid receptor [10])?
**A.** 9.15

**Q.** And the Bmax [11]?
**A.** 1.15 pmol/mg

**Q.** With `O=C(N[C@@H]1CC[C@@]2(O)[C@H]3Cc4ccc(O)c5c4[C@@]2(CCN3CC2CC2)[C@H]1O5)c1cccc([125I])c1` as the compound, how does the pKd [8] read?
**A.** 9.62

**Q.** And the pKd (Mu-type opioid receptor [4])?
**A.** 9.96

**Q.** What about the pKd [11] of the same compound?
**A.** 10.57

**Q.** What does the source list for `CN1CC[C@]23c4c5ccc(O)c4O[C@H]2[C@H](NC(=O)c2cccc(I)c2)CC[C@@]3(O)[C@H]1C5`?
**A.** pKi [7]: 8.05; Bmax (Mu-type opioid receptor [4]): 1.49 pmol/mg; pKi (Mu-type opioid receptor [10]): 8.76

**Q.** `O=C(N[C@@H]1CC[C@@]2(O)[C@H]3Cc4ccc(O)c5c4[C@@]2(CCN3CC2CC2)[C@H]1O5)c1cccc(I)c1` was tested. Which pKi [7] did it give?
**A.** 9.64

**Q.** And the Bmax [8]?
**A.** 0.96 pmol/mg

**Q.** And the Bmax (Mu-type opioid receptor [4])?
**A.** 3.81 pmol/mg

**Q.** What about the pKi [9] of the same compound?
**A.** 9.24

**Q.** What about the pKi (Mu-type opioid receptor [10]) of the same compound?
**A.** 8.60

**Q.** And the Bmax [11]?
**A.** 0.57 pmol/mg

**Q.** With `C=CCN1CC[C@]23c4c5ccc(O)c4O[C@H]2[C@H](NC(=O)c2cccc([125I])c2)CC[C@@]3(O)[C@H]1C5` as the compound, how does the pKd [8] read?
**A.** 8.60

**Q.** And the pKd (Mu-type opioid receptor [4])?
**A.** 9.66

**Q.** And the pKd [11]?
**A.** 10.30

Source: ChEMBL document CHEMBL1795226, “Generation of novel radiolabeled opiates through site-selective iodination” (Bioorg Med Chem Lett, 2011)
